Active and inactive are the calls of the source. No cut-off for these calls is given here.
Key:
Aurora kinase A [1] = target: T1, Aurora kinase A (Homo sapiens, UniProt O14965); assay: Inhibition of autophosphorylation of N-terminal Myc tagged aurora-A at T288 in human HeLa cells after 2 hrs; format: cell-based
T1 sequence (O14965 whole entry): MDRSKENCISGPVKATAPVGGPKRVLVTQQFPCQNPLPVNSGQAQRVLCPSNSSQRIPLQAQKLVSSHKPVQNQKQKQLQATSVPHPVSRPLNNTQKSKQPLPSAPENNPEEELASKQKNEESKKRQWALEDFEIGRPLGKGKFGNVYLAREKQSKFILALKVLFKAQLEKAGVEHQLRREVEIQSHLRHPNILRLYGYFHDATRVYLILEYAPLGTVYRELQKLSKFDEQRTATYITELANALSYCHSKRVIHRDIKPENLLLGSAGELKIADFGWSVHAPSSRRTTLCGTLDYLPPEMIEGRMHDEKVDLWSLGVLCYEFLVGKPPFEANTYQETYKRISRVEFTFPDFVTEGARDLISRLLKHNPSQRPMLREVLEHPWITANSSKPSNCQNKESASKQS
How it was run: (§1)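 Cells transfected with Myc-tagged Aurora-A (wild type or T217E, L215R, R220K mutants) and treated with inhibitor concentrations for 2 h. Lysed in LDS buffer; SDS-type PAGE and western blot. Blots probed for P-T288 (Aurora-A autophosphorylation) and phospho-histone H3 S10 (Aurora-B substrate). Blots quantified; IC50 derived; ratio taken as H3 IC50 over T288 IC50.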

Aurora kinase B [2] = target: T2, Aurora kinase B (Homo sapiens, UniProt Q96GD4); assay: Inhibition of full-length aurora-B (unknown origin) using 5FAMLRRASLG-CONH2 as substrate after 60 mins
T2 sequence (Q96GD4 whole entry): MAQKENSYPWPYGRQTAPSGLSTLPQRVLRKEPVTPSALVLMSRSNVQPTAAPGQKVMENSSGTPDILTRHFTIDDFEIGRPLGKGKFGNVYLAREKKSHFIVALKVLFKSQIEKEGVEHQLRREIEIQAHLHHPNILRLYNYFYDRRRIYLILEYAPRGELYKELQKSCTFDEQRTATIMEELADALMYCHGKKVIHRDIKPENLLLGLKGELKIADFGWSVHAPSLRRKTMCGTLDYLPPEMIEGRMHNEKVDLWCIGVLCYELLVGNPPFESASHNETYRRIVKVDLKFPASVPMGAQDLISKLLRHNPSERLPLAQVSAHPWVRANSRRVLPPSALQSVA
How it was run: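 Full-length Aurora-B/INCENP complex (1 nM) incubated with 1.5 μM 5FAM-LRRASLG-CONH2 peptide and 15 μM ATP in Tris pH 7.4 buffer with NaCl, MgCl2, DTT, Tween 20. Runs 60 min at room temperature, then EDTA stop. Microfluidic mobility-shift readout of percent conversion. Duplicate 8-point curves, 0.25 pM–200 μM final. IC50 by four-parameter logistic fit.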

Aurora kinase A [3] = target: T1, Aurora kinase A; assay: Inhibition of N-terminal HIS-tagged aurora-A (unknown origin) using 5FAM-LRRASLG-CONH2 as substrate after 60 mins
How it was run: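 Aurora-A (5 nM N-terminal His-tagged) incubated with 1.5 μM 5FAM-LRRASLG-CONH2 peptide and 20 μM ATP in 50 mM Tris pH 7.4, 200 mM NaCl, 5 mM MgCl2, 2 mM DTT, 0.1% Tween 20. Runs 60 min at room temperature; EDTA stop. Microfluidic separation of product from substrate. Duplicate 8-point curves, 0.25 pM–200 μM final, 1–2% DMSO. IC50 from four-parameter logistic fit.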

Aurora kinase B [4] = target: T2, Aurora kinase B; assay: Inhibition of N-terminal Myc tagged aurora-B-mediated histone H3 phosphorylation at S10 in human HeLa cells after 2 hrs; format: cell-based; how it was run: as §1
HeLa = assay: Selectivity ratio of IC50 for aurora-B-mediated histone H3 phosphorylation at S10 in human HeLa cells to IC50 for autophosphorylation of N-terminal Myc tagged aurora-A at T288 in human HeLa cells; format: cell-based; how it was run: as §1
Homo sapiens = species: Homo sapiens; assay: Selectivity ratio of IC50 for aurora-B (unknown origin)-mediated histone H3 phosphorylation at S10 to IC50 for autophosphorylation of N-terminal Myc tagged aurora-A at T288 (unknown origin); how it was run: as §1
Aurora kinase A [5] = target: T1, Aurora kinase A; assay: Inhibition of autophosphorylation of N-terminal Myc tagged aurora-A at T288 (unknown origin) after 2 hrs; how it was run: as §1
Aurora kinase B [6] = target: T2, Aurora kinase B; assay: Inhibition of N-terminal Myc tagged aurora-B (unknown origin)-mediated histone H3 phosphorylation at S10 after 2 hrs; how it was run: as §1
Aurora kinase B [7] = target: T2, Aurora kinase B; assay: Inhibition of N-terminal Myc tagged aurora-B-mediated histone H3 phosphorylation at S10 in human HCT116 cells after 2 hrs; format: cell-based, HCT-116
How it was run: (§2)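 Cells transfected with N-terminal Myc-tagged Aurora-A (wild type or T217E, L215R or R220K mutant, made by Quikchange mutagenesis), then exposed to a range of inhibitor concentrations for 2 h. Lysed in LDS sample buffer, sonicated, boiled, run on LDS-PAGE and blotted to nitrocellulose. Probed with anti-P-T288 (Aurora-A autophosphorylation) and anti-P-histone H3 S10 (Aurora-B substrate) antibodies. Blots quantified and IC50 fitted.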

Aurora kinase A [8] = target: T1, Aurora kinase A; assay: Inhibition of autophosphorylation of N-terminal Myc tagged aurora-A at T288 in human HCT116 cells after 2 hrs; format: cell-based, HCT-116; how it was run: as §1
Aurora kinase A [9] = target: Aurora kinase A (Homo sapiens, UniProt O14965, R220K); assay: Inhibition of autophosphorylation of aurora-A R220K mutant at T288 in human HCT116 cells after 2 hrs; format: cell-based, HCT-116; how it was run: as §2
Sequence of Aurora kinase A (Homo sapiens, UniProt O14965, R220K) (O14965 whole entry I57V/R220K): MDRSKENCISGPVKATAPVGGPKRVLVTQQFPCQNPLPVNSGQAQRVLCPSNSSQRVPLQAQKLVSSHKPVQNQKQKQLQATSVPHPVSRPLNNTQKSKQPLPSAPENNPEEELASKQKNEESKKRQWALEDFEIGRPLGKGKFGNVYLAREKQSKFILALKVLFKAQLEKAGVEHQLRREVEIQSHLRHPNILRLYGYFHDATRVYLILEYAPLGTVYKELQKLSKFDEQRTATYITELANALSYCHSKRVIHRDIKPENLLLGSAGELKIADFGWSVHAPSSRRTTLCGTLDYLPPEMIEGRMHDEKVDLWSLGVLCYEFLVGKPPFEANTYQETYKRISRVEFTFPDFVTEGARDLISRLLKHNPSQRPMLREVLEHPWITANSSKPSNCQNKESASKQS

Aurora kinase A [10] = target: Aurora kinase A (Homo sapiens, UniProt O14965, T217E); assay: Inhibition of autophosphorylation of aurora-A T217E mutant at T288 in human HCT116 cells after 2 hrs; format: cell-based, HCT-116; how it was run: as §2
Sequence of Aurora kinase A (Homo sapiens, UniProt O14965, T217E) (O14965 whole entry I57V/T217E): as the sequence (O14965 whole entry I57V/R220K) above, with T217E, K220R counted along it

[11] = Metabolic stability in human liver microsomes at 10 uM after 30 mins; format: ADME; details: read-out: Stability
How it was run: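 Mixed-gender pooled human liver microsomes (1 mg/mL) incubated with compound at 10 μM plus NADPH 1 mM, UDPGA 2.5 mM and MgCl2 3 mM in 10 mM PBS at 37 °C, for 0 and 30 min. Cofactor-free controls included. Percent remaining measured by LC/MS.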

Aurora kinase A [12] = target: T1, Aurora kinase A; assay: Inhibition of autophosphorylation of N-terminal Myc tagged wild type aurora-A at T288 in human HCT116 cells after 2 hrs; format: cell-based, HCT-116; how it was run: as §2
Mus musculus = assay: Oral bioavailability in Balb/C mouse at 5 mg/kg; format: ADME, organism-based; details: in vivo
How it was run: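 Female Balb/C mice given 5 mg/kg po or iv in 10% DMSO/5% Tween 20 in saline. Terminal cardiac-puncture plasma taken at 5, 15, 30 min and 1, 2, 4, 6, 24 h. Methanol precipitation with olomoucine internal standard. Analysis by LC/MS (ESI+ MRM).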

[13] = Metabolic stability in CD1 mouse liver microsomes at 10 uM after 30 mins; format: ADME, Microsome; details: read-out: Stability
How it was run: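 Compound at 10 μM incubated with male CD1 mouse liver microsomes (1 mg/mL protein) plus NADPH 1 mM, UDPGA 2.5 mM and MgCl2 3 mM in 10 mM PBS at 37 °C, for 0 and 30 min. Controls omit cofactors. Percent remaining measured by LC/MS.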

Aurora kinase A [14] = target: Aurora kinase A (Homo sapiens, UniProt O14965, L215R); assay: Inhibition of autophosphorylation of aurora-A L215R mutant at T288 in human HCT116 cells after 2 hrs; format: cell-based, HCT-116; how it was run: as §2
Sequence of Aurora kinase A (Homo sapiens, UniProt O14965, L215R) (O14965 whole entry I57V/L215R): as the sequence (O14965 whole entry I57V/R220K) above, with L215R, K220R counted along it

[15] = target: Vascular endothelial growth factor receptor 1 (Homo sapiens) (UniProt P17948); assay: Inhibition of VEGFR1 (unknown origin) at 1 uM
Sequence of Vascular endothelial growth factor receptor 1 (Homo sapiens) (P17948 whole entry): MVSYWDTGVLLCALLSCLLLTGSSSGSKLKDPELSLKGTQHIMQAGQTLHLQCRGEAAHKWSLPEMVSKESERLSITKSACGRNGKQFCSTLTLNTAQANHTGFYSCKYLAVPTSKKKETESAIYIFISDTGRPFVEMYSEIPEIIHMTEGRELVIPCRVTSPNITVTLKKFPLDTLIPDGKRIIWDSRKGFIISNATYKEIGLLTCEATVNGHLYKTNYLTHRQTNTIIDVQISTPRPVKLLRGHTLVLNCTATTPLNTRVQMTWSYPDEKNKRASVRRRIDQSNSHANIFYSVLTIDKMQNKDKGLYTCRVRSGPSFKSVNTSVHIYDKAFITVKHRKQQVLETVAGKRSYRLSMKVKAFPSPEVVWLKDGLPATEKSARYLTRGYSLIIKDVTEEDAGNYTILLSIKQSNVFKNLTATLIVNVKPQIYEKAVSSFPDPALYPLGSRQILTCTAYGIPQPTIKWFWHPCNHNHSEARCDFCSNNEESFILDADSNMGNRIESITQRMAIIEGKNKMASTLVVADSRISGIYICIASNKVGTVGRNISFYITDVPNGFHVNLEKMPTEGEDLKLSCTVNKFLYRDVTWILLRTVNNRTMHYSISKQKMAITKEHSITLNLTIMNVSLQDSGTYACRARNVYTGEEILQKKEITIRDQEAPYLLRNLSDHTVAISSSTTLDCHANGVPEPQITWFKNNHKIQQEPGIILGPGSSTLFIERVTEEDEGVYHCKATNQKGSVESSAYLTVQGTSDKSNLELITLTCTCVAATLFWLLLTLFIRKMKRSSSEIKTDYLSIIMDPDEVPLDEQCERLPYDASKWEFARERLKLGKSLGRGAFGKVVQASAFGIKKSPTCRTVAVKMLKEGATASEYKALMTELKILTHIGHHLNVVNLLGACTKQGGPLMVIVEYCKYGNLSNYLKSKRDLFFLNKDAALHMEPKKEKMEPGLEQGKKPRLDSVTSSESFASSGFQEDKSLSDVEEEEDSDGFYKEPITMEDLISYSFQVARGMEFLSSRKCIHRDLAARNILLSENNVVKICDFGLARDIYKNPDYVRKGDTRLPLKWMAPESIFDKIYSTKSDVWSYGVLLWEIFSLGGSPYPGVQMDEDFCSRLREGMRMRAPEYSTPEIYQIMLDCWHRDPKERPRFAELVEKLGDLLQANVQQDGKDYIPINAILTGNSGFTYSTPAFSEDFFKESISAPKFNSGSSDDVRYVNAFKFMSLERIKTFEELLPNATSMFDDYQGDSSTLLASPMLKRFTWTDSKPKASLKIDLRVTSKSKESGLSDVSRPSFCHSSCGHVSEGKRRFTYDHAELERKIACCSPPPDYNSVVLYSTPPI
How it was run: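 110-kinase panel profiling, compounds tested at 1 μM, read as percent inhibition.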

[16] = target: T3, Aurora kinase A (Homo sapiens) (UniProt O14965); details: HCT-116, 1.5 uM
T3 sequence (whole entry): T1 sequence (O14965 whole entry)

Aurora kinase B [17] = target: T2, Aurora kinase B; details: HCT-116, 25 to 50 uM

IC50 (Aurora kinase B [2])	IC50 (Aurora kinase A [3])	SMILES	further results
2 nM	4 nM	CC(=O)N[C@@H]1CCN(c2c(Cl)cnc3[nH]c(-c4cn(C)nc4C)nc23)C1	
17 nM	7 nM	Cc1nn(C)cc1-c1nc2ncc(Cl)c(N3CCC[C@@H](CNS(C)(=O)=O)C3)c2[nH]1	
169 nM	255 nM	Cc1nn(C)cc1-c1nc2c(N(C)Cc3ccccc3)c(Cl)cnc2[nH]1	
80 nM	270 nM	CC(=O)N[C@H]1CCN(c2c(Cl)cnc3[nH]c(-c4cn(C)nc4C)nc23)C1	
3050 nM	15 nM	Cc1nn(C)cc1-c1nc2ncc(Cl)c(Oc3ccc(C(=O)NC4CCC4)cc3)c2[nH]1	IC50 (Aurora kinase A [1]): 70 nM; IC50 (Aurora kinase A [9]): 42 nM; IC50 (Aurora kinase B [4]): 24.2 µM; IC50 (Aurora kinase A [10]): 2290 nM; remaining at 0.5 h, 10 µM [11]: 22%; IC50 (Aurora kinase A [12]): 36 nM; F (Mus musculus): 14%; remaining at 0.5 h, 10 µM [13]: 28%; IC50 (Aurora kinase A [14]): 43 nM
9 nM	5 nM	Cc1nn(C)cc1-c1nc2c(N3CCC[C@H](CN(C)S(C)(=O)=O)C3)c(Cl)cnc2[nH]1	
8 nM	5 nM	Cc1nn(C)cc1-c1nc2c(N3CCC[C@H](CNS(C)(=O)=O)C3)c(Cl)cnc2[nH]1	

Continued, molecule first:

SMILES	IC50 (Aurora kinase B [2])	IC50 (Aurora kinase A [3])	further results
Cc1nn(C)cc1-c1nc2ncc(Cl)c(Oc3ccc(C(=O)Nc4ccncc4)cc3)c2[nH]1	3450 nM	190 nM	IC50 (Aurora kinase A [1]): 580 nM; IC50 (Aurora kinase B [4]): 19.7 µM
CC(=O)NC[C@@H]1CCN(c2c(Cl)cnc3nc(-c4cn(C)nc4C)[nH]c23)C1	7 nM	9 nM	
Cc1nn(C)cc1-c1nc2c(Oc3ccc(C(=O)Nc4ccncc4)cc3)c(Cl)cnc2[nH]1			Ratio IC50 (HeLa): 34
Cc1nn(C)cc1-c1nc2c(Nc3ccc(C(=O)Nc4ccccc4)cc3)c(Cl)cnc2[nH]1	4120 nM	75 nM	Ratio IC50 (Homo sapiens): 58; IC50 (Aurora kinase A [5]): 320 nM; IC50 (Aurora kinase B [6]): 18.6 µM
COc1ccc(-c2[nH]c3ncc(Cl)cc3c2-c2cccc(CNC(C)=O)c2)cc1	1090 nM	743 nM	
Cc1nn(C)cc1-c1nc2c(Oc3ccc(C(=O)Nc4cccnc4)cc3)c(Cl)cnc2[nH]1	1680 nM	58 nM	IC50 (Aurora kinase A [1]): 280 nM; IC50 (Aurora kinase B [4]): 19.7 µM; Ratio IC50 (HeLa): 70
COc1ccc(-c2[nH]c3ncc(Cl)cc3c2-c2cccc(CNS(C)(=O)=O)c2)cc1	7100 nM	1940 nM	
Cc1cc(NC(=O)c2ccc(Oc3c(Cl)cnc4nc(-c5cn(C)nc5C)[nH]c34)cc2)on1	693 nM	71 nM	IC50 (Aurora kinase B [7]): 4.93 µM; IC50 (Aurora kinase A [8]): 95 nM
Cn1cc(-c2[nH]c3ncc(Cl)cc3c2-c2cccc(CNS(C)(=O)=O)c2)cn1	441 nM	211 nM	
Cc1nn(C)cc1-c1nc2c(Oc3ccc(C(=O)NCc4ccccc4)cc3)c(Cl)cnc2[nH]1	3910 nM	204 nM	
CC(=O)NCc1cccc(-c2c(-c3cnn(C)c3)[nH]c3ncc(Cl)cc23)c1	97 nM	118 nM	
Cc1nn(C)cc1-c1nc2ncc(Cl)c(Oc3ccc(C(=O)N4CCCC4)cc3)c2[nH]1	1820 nM	45 nM	
O=C(Nc1ccccc1)c1ccc(Oc2c(Cl)cnc3nc[nH]c23)cc1		25800 nM	
Cc1nn(C)cc1-c1nc2c(Oc3ccc(C(=O)Nc4ccccc4)cc3)ccnc2[nH]1		618 nM	
Cc1nn(C)cc1-c1nc2c(Oc3ccc(C(=O)NC4CCC4)cc3)c(Cl)cnc2[nH]1			inhibition [15]: > 80%; inhibition [16]: Active; inhibition (Aurora kinase B [17]): Active; Ratio IC50 (HeLa): 346

Source: ChEMBL document CHEMBL3085696, “Aurora isoform selectivity: design and synthesis of imidazo[4,5-b]pyridine derivatives as highly selective inhibitors of Aurora-A kinase in cells” (J Med Chem, 2013)
